According to ChEMBL document CHEMBL4689842, “EUbOPEN Chemogenomics Library wave 1” (2021):

Tested on: HEK-293T
Test: Multiplex assay against HEK293T;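 as to Population Tubulin-Different-Phenotype (%): share of the cells with healthy nuclei that show this phenotype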
Assay type: toxicity, cell-based
Details: human
Procedure, shortened: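 Per cents of healthy-nucleus cells form the tubulin, mitochondrial-mass and membrane-permeability phenotype values. Live cells were stained at seeding with Hoechst33342, BioTracker Green Microtubule Cytoskeleton Dye, MitoTracker Red and Annexin V Alexa Fluor 680. After compound addition they were imaged on a CQ1 microscope at 37°C and 5% CO2, and CellPathfinder machine-learning gating split them into Hoechst high-intensity objects or normal cells, normal cells into healthy, pyknosed or fragmented nuclei, and pyknosed cells into mitotic or apoptotic.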

[1] = 12 h, 1 µM, compound concentration 1 uM, replicate 1
[2] = 12 h, 1 µM, compound concentration 1 uM, replicate 2
[3] = 12 h, 10 µM, compound concentration 10 uM, replicate 1
[4] = 12 h, 10 µM, compound concentration 10 uM, replicate 2
[5] = 24 h, 1 µM, compound concentration 1 uM, replicate 1
[6] = 24 h, 1 µM, compound concentration 1 uM, replicate 2
[7] = 24 h, 10 µM, compound concentration 10 uM, replicate 1
[8] = 24 h, 10 µM, compound concentration 10 uM, replicate 2
[9] = 48 h, 1 µM, compound concentration 1 uM, replicate 1
[10] = 48 h, 1 µM, compound concentration 1 uM, replicate 2
[11] = 48 h, 10 µM, compound concentration 10 uM, replicate 1
[12] = 48 h, 10 µM, compound concentration 10 uM, replicate 2

## Cc1nc(Nc2n[nH]c3c2CN(C(=O)N[C@H](CN(C)C)c2ccccc2)C3(C)C)c2sccc2n1 [PF-03758309]
[1]
  Population Apoptotic (%): 22%
  Population Fragmented Nuclei (%): 12%
  Population Healthy Nuclei (%): 65%
  Population Hoechst High Intensity Objects (%): 12%
  Population Membrane Permeable-Phenotype (%): 2%
  Population Mitochondria Different-Phenotype (%): 5%
  Population Mitotic Cells (%): 77%
  Population Normal (%): 87%
  Population Pyknosed Nuclei (%): 22%
  Population Tubulin-Different-Phenotype (%): 3%
  Total Cell Count: 616
[2]
  Population Apoptotic (%): 8%
  Population Fragmented Nuclei (%): 5%
  Population Healthy Nuclei (%): 87%
  Population Hoechst High Intensity Objects (%): 3%
  Population Membrane Permeable-Phenotype (%): 0%
  Population Mitochondria Different-Phenotype (%): 14%
  Population Mitotic Cells (%): 91%
  Population Normal (%): 96%
  Population Pyknosed Nuclei (%): 6%
  Population Tubulin-Different-Phenotype (%): 6%
  Total Cell Count: 1340
[3]
  Population Apoptotic (%): 27%
  Population Fragmented Nuclei (%): 16%
  Population Healthy Nuclei (%): 49%
  Population Hoechst High Intensity Objects (%): 17%
  Population Membrane Permeable-Phenotype (%): 12%
  Population Mitochondria Different-Phenotype (%): 21%
  Population Mitotic Cells (%): 72%
  Population Normal (%): 82%
  Population Pyknosed Nuclei (%): 33%
  Population Tubulin-Different-Phenotype (%): 45%
  Total Cell Count: 604
[4]
  Population Apoptotic (%): 24%
  Population Fragmented Nuclei (%): 3%
  Population Healthy Nuclei (%): 79%
  Population Hoechst High Intensity Objects (%): 6%
  Population Membrane Permeable-Phenotype (%): 10%
  Population Mitochondria Different-Phenotype (%): 46%
  Population Mitotic Cells (%): 75%
  Population Normal (%): 93%
  Population Pyknosed Nuclei (%): 16%
  Population Tubulin-Different-Phenotype (%): 87%
  Total Cell Count: 1040
[5]
  Population Apoptotic (%): 23%
  Population Fragmented Nuclei (%): 9%
  Population Healthy Nuclei (%): 76%
  Population Hoechst High Intensity Objects (%): 9%
  Population Membrane Permeable-Phenotype (%): 3%
  Population Mitochondria Different-Phenotype (%): 4%
  Population Mitotic Cells (%): 76%
  Population Normal (%): 90%
  Population Pyknosed Nuclei (%): 13%
  Population Tubulin-Different-Phenotype (%): 6%
  Total Cell Count: 623
[6]
  Population Apoptotic (%): 4%
  Population Fragmented Nuclei (%): 8%
  Population Healthy Nuclei (%): 84%
  Population Hoechst High Intensity Objects (%): 3%
  Population Membrane Permeable-Phenotype (%): 4%
  Population Mitochondria Different-Phenotype (%): 11%
  Population Mitotic Cells (%): 95%
  Population Normal (%): 96%
  Population Pyknosed Nuclei (%): 6%
  Population Tubulin-Different-Phenotype (%): 21%
  Total Cell Count: 1640
[7]
  Population Apoptotic (%): 27%
  Population Fragmented Nuclei (%): 15%
  Population Healthy Nuclei (%): 52%
  Population Hoechst High Intensity Objects (%): 14%
  Population Mitochondria Different-Phenotype (%): 24%
  Population Mitotic Cells (%): 72%
  Population Normal (%): 85%
  Population Pyknosed Nuclei (%): 31%
  Population Tubulin-Different-Phenotype (%): 47%
  Total Cell Count: 627
[8]
  Population Apoptotic (%): 14%
  Population Fragmented Nuclei (%): 4%
  Population Healthy Nuclei (%): 81%
  Population Hoechst High Intensity Objects (%): 7%
  Population Membrane Permeable-Phenotype (%): 8%
  Population Mitochondria Different-Phenotype (%): 47%
  Population Mitotic Cells (%): 85%
  Population Normal (%): 92%
  Population Pyknosed Nuclei (%): 14%
  Population Tubulin-Different-Phenotype (%): 89%
  Total Cell Count: 1130

## CN(C)CC#Cc1ccc(OCCCc2sc(N3CCc4cccc(C(=O)Nc5nc6ccccc6s5)c4C3)nc2C(=O)O)c(F)c1 [A-1155463]
[1]
  Population Apoptotic (%): 33%
  Population Fragmented Nuclei (%): 12%
  Population Healthy Nuclei (%): 42%
  Population Hoechst High Intensity Objects (%): 11%
  Population Membrane Permeable-Phenotype (%): 2%
  Population Mitochondria Different-Phenotype (%): 68%
  Population Mitotic Cells (%): 66%
  Population Normal (%): 88%
  Population Pyknosed Nuclei (%): 45%
  Population Tubulin-Different-Phenotype (%): 40%
  Total Cell Count: 278
[2]
  Population Apoptotic (%): 15%
  Population Fragmented Nuclei (%): 4%
  Population Healthy Nuclei (%): 44%
  Population Hoechst High Intensity Objects (%): 3%
  Population Membrane Permeable-Phenotype (%): 6%
  Population Mitochondria Different-Phenotype (%): 17%
  Population Mitotic Cells (%): 84%
  Population Normal (%): 96%
  Population Pyknosed Nuclei (%): 50%
  Population Tubulin-Different-Phenotype (%): 17%
  Total Cell Count: 177
[3]
  Population Apoptotic (%): 40%
  Population Fragmented Nuclei (%): 8%
  Population Healthy Nuclei (%): 41%
  Population Hoechst High Intensity Objects (%): 10%
  Population Membrane Permeable-Phenotype (%): 13%
  Population Mitochondria Different-Phenotype (%): 63%
  Population Mitotic Cells (%): 59%
  Population Normal (%): 89%
  Population Pyknosed Nuclei (%): 49%
  Population Tubulin-Different-Phenotype (%): 64%
  Total Cell Count: 288
[4]
  Population Apoptotic (%): 18%
  Population Fragmented Nuclei (%): 20%
  Population Healthy Nuclei (%): 39%
  Population Hoechst High Intensity Objects (%): 7%
  Population Membrane Permeable-Phenotype (%): 10%
  Population Mitochondria Different-Phenotype (%): 17%
  Population Mitotic Cells (%): 81%
  Population Normal (%): 92%
  Population Pyknosed Nuclei (%): 39%
  Population Tubulin-Different-Phenotype (%): 26%
  Total Cell Count: 263
[5]
  Population Apoptotic (%): 48%
  Population Fragmented Nuclei (%): 11%
  Population Healthy Nuclei (%): 38%
  Population Hoechst High Intensity Objects (%): 14%
  Population Membrane Permeable-Phenotype (%): 4%
  Population Mitochondria Different-Phenotype (%): 54%
  Population Mitotic Cells (%): 51%
  Population Normal (%): 85%
  Population Pyknosed Nuclei (%): 50%
  Population Tubulin-Different-Phenotype (%): 37%
  Total Cell Count: 286
[6]
  Population Apoptotic (%): 10%
  Population Fragmented Nuclei (%): 4%
  Population Healthy Nuclei (%): 56%
  Population Hoechst High Intensity Objects (%): 2%
  Population Membrane Permeable-Phenotype (%): 17%
  Population Mitochondria Different-Phenotype (%): 7%
  Population Mitotic Cells (%): 89%
  Population Normal (%): 97%
  Population Pyknosed Nuclei (%): 39%
  Population Tubulin-Different-Phenotype (%): 24%
  Total Cell Count: 220
[7]
  Population Apoptotic (%): 42%
  Population Fragmented Nuclei (%): 12%
  Population Healthy Nuclei (%): 43%
  Population Hoechst High Intensity Objects (%): 10%
  Population Membrane Permeable-Phenotype (%): 14%
  Population Mitochondria Different-Phenotype (%): 35%
  Population Mitotic Cells (%): 57%
  Population Normal (%): 89%
  Population Pyknosed Nuclei (%): 44%
  Population Tubulin-Different-Phenotype (%): 54%
  Total Cell Count: 298
[8]
  Population Apoptotic (%): 24%
  Population Fragmented Nuclei (%): 19%
  Population Healthy Nuclei (%): 52%
  Population Hoechst High Intensity Objects (%): 3%
  Population Membrane Permeable-Phenotype (%): 20%
  Population Mitochondria Different-Phenotype (%): 13%
  Population Mitotic Cells (%): 75%
  Population Normal (%): 96%
  Population Pyknosed Nuclei (%): 28%
  Population Tubulin-Different-Phenotype (%): 48%
  Total Cell Count: 287
[9]
  Population Apoptotic (%): 33%
  Population Fragmented Nuclei (%): 16%
  Population Healthy Nuclei (%): 35%
  Population Hoechst High Intensity Objects (%): 17%
  Population Membrane Permeable-Phenotype (%): 9%
  Population Mitochondria Different-Phenotype (%): 30%
  Population Mitotic Cells (%): 66%
  Population Normal (%): 82%
  Population Pyknosed Nuclei (%): 48%
  Population Tubulin-Different-Phenotype (%): 37%
  Total Cell Count: 322
[10]
  Population Apoptotic (%): 5%
  Population Fragmented Nuclei (%): 7%
  Population Healthy Nuclei (%): 78%
  Population Hoechst High Intensity Objects (%): 4%
  Population Membrane Permeable-Phenotype (%): 19%
  Population Mitochondria Different-Phenotype (%): 4%
  Population Mitotic Cells (%): 94%
  Population Normal (%): 95%
  Population Pyknosed Nuclei (%): 13%
  Population Tubulin-Different-Phenotype (%): 26%
  Total Cell Count: 397
[11]
  Population Apoptotic (%): 40%
  Population Fragmented Nuclei (%): 15%
  Population Healthy Nuclei (%): 56%
  Population Hoechst High Intensity Objects (%): 11%
  Population Membrane Permeable-Phenotype (%): 30%
  Population Mitochondria Different-Phenotype (%): 13%
  Population Mitotic Cells (%): 59%
  Population Normal (%): 88%
  Population Pyknosed Nuclei (%): 28%
  Population Tubulin-Different-Phenotype (%): 52%
  Total Cell Count: 390
[12]
  Population Apoptotic (%): 8%
  Population Healthy Nuclei (%): 65%
  Population Hoechst High Intensity Objects (%): 3%
  Population Membrane Permeable-Phenotype (%): 43%
  Population Mitochondria Different-Phenotype (%): 2%
  Population Mitotic Cells (%): 91%
  Population Normal (%): 96%
  Population Pyknosed Nuclei (%): 19%
  Population Tubulin-Different-Phenotype (%): 48%
  Total Cell Count: 365
